Data reported in ChEMBL document CHEMBL1122797, “Benzisoxazolones: antimicrobial and antileukemic activity” (1984).
In brackets after ≈: the same amount, converted by molar mass. Several values for one entry are separate records, joined by “and”; a condition that tells them apart may be missing. Equal values may be shown once. Activity calls are given as the source filed them. No cut-off for these calls is given here.

Legend:
Bacillus subtilis = experiment: Evaluation of in vitro antimicrobial activity with an agar diffusion assay against Bacillus subtilis; assay type: functional
How it was run: (§1)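 Agar diffusion assay. A standard antibiotic was run to validate the assays, with data reproducible to ± 3 mm between assays.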

Escherichia coli [1] = experiment: Evaluation of in vitro antimicrobial activity with an agar diffusion assay against Escherichia coli; assay type: functional; how it was run: as §1
Klebsiella pneumoniae [2] = experiment: Evaluation of in vitro antimicrobial activity with an agar diffusion assay against Klebsiella pneumoniae; assay type: functional; how it was run: as §1
Micrococcus luteus = experiment: Evaluation of in vitro antimicrobial activity with an agar diffusion assay against Micrococcus luteus; assay type: functional; how it was run: as §1
Penicillium oxalicum = experiment: Evaluation of in vitro antimicrobial activity with an agar diffusion assay against Penicillium oxalicum; assay type: functional, pencillium oxalicum; how it was run: as §1
Proteus vulgaris [3] = experiment: Evaluation of in vitro antimicrobial activity with an agar diffusion assay against Proteus vulgaris; assay type: functional; how it was run: as §1
Pseudomonas = experiment: Evaluation of in vitro antimicrobial activity with an agar diffusion assay against Pseudomonas fluorescence; assay type: functional; how it was run: as §1
Pseudomonas aeruginosa [4] = experiment: Evaluation of in vitro antimicrobial activity with an agar diffusion assay against Pseudomonas aeruginosa; assay type: functional; how it was run: as §1
[5] = Evaluation of in vitro antimicrobial activity with an agar diffusion assay against Salmonella schottmuelleri; assay type: functional; how it was run: as §1
Staphylococcus aureus [6] = experiment: Evaluation of in vitro antimicrobial activity with an agar diffusion assay against Staphylococcus aureus; assay type: functional; how it was run: as §1
Pseudomonas aeruginosa [7] = experiment: Evaluation of in vitro antimicrobial activity with an agar diffusion assay against Pseudomonas aeruginosa; Inactive; assay type: functional, organism-based; how it was run: as §1
L1210 [8] = experiment: In vitro antileukemic (cytotoxic) activity against L1210 cells in suspension.; assay type: functional, Mus musculus; conditions: for IC50: Mus musculus, L1210, read-out: ID50 (the source's name)
Escherichia coli [9] = experiment: In vitro evaluation of antimicrobial activity with microplate broth dilution assay against Escherichia coli UC45; assay type: functional
How it was run: (§2)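 Serial twofold dilutions prepared in modified brain heart infusion broth in microplate wells. Each well inoculated with standardized cell suspension to ~10^6 viable cells per mL of drug-supplemented medium. Plates incubated 37 °C for 20 h. MIC read as lowest concentration inhibiting visible growth.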

Klebsiella pneumoniae [10] = experiment: In vitro evaluation of antimicrobial activity with microplate broth dilution assay against Klebsiella pneumoniae UC58; assay type: functional; how it was run: as §2
L1210 [11] = experiment: In vitro evaluation of the antileukemic (cytotoxic) activity against L1210 cells in suspension; assay type: functional, Mus musculus
Proteus mirabilis = experiment: In vitro evaluation of antimicrobial activity with microplate broth dilution assay against Proteus mirabilis UC6671; assay type: functional; how it was run: as §2
Providencia stuartii = experiment: In vitro evaluation of antimicrobial activity with microplate broth dilution assay against Providencia stuartii UC6570; assay type: functional; how it was run: as §2
Proteus vulgaris [12] = experiment: In vitro evaluation of antimicrobial activity with microplate broth dilution assay against Proteus vulgaris UC93; assay type: functional; how it was run: as §2
Salmonella typhi = experiment: In vitro evaluation of antimicrobial activity with microplate broth dilution assay against Salmonella typhi UC215; assay type: functional, Salmonella enterica subsp. enterica serovar Typhi; conditions: Salmonella enterica
How it was run: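 Twofold serial dilutions in modified brain heart infusion broth in microplate wells, each inoculated with standardized cell suspension to about 10^6 viable cells/mL final. Incubated 37 °C for 20 h. MIC read as the lowest concentration inhibiting visible growth.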

[13] = In vitro evaluation of antimicrobial activity with microplate broth dilution assay against Salmonella schottmuelleri UC126; assay type: functional; how it was run: as §2
[14] = test system: Saccharomyces pastorianus; experiment: Evaluation of in vitro antimicrobial activity with an agar diffusion assay against Saccharomyces pastorianus; assay type: functional; how it was run: as §1
Shigella flexneri = experiment: In vitro evaluation of antimicrobial activity with microplate broth dilution assay against Shigella flexneri UC143; assay type: functional; how it was run: as §2
Serratia marcescens = experiment: In vitro evaluation of antimicrobial activity with microplate broth dilution assay against Serratia marcescens UC131; assay type: functional; how it was run: as §2
Enterococcus faecalis [15] = experiment: In vitro evaluation of antimicrobial activity with microplate broth dilution assay against Streptococcus faecalis UC694; assay type: functional, streptococcus feacal; how it was run: as §2
Staphylococcus aureus [16] = experiment: In vitro evaluation of antimicrobial activity with microplate broth dilution assay against Staphylococcus aureus UC76; assay type: functional; how it was run: as §2
Pseudomonas aeruginosa [17] = experiment: In vitro evaluation of antimicrobial activity with microplate broth dilution assay against Pseudomonas aeruginosa UC95; assay type: functional; how it was run: as §2
Enterococcus faecalis [18] = experiment: In vitro evaluation of antimicrobial activity with microplate broth dilution assay against Streptococcus faecalis UC694

Compound | Zone of inhibition (Bacillus subtilis) [mm] | Zone of inhibition (Escherichia coli [1]) [mm] | Zone of inhibition (Klebsiella pneumoniae [2]) [mm] | Zone of inhibition (Micrococcus luteus) [mm] | Zone of inhibition (Penicillium oxalicum) [mm] | Zone of inhibition (Proteus vulgaris [3]) [mm] | Zone of inhibition (Pseudomonas) [mm] | Zone of inhibition (Pseudomonas aeruginosa [4]) [mm] | Zone of inhibition [5] [mm] | Zone of inhibition (Staphylococcus aureus [6]) [mm] | ID50 (L1210 [8]) | further results
CC(C)C(=O)OCn1oc(=O)c2ccccc21 | 17 | 17 | 22 | 22 | 29 | 24 | 33 | 22 | 23 | 17 |  | 
Cn1oc(=O)c2ccccc21 |  |  |  |  |  |  |  |  |  |  |  | Zone of inhibition (Pseudomonas aeruginosa [7]): inactive
O=C(CCCCCI)OCn1oc(=O)c2ccccc21 | 15 |  |  |  | 26 | 15 | 23 | 17 |  |  | 19 µg/mL (≈ 48.8 µM) | 
CNC(=O)n1oc(=O)c2ccccc21 |  |  | 16 |  |  | 19 |  | 24 |  |  | 4.9 µg/mL and 14 µg/mL | 
CC(=O)OCn1oc(=O)c2ccccc21 | 24 | 26 | 24 | 24 | 43 | 25 | 32 | 32 | 22 | 15 |  | MIC (Escherichia coli [9]): 125 µg/mL (≈ 603 µM); MIC (Klebsiella pneumoniae [10]): 62.5 µg/mL (≈ 302 µM); IC50 (L1210 [8]): 5.1 µg/mL (≈ 24.6 µM); ID90 (L1210 [11]): 19 µg/mL (≈ 91.7 µM); MIC (Proteus mirabilis): 62.5 µg/mL (≈ 302 µM); MIC (Providencia stuartii): 125 µg/mL (≈ 603 µM); MIC (Proteus vulgaris [12]): 15.6 µg/mL (≈ 75.3 µM); MIC (Salmonella typhi): 62.5 µg/mL (≈ 302 µM); MIC [13]: 62.5 µg/mL (≈ 302 µM); Zone of inhibition [14]: 17 mm; MIC (Shigella flexneri): 62.5 µg/mL (≈ 302 µM); MIC (Serratia marcescens): 15.6 µg/mL (≈ 75.3 µM); MIC (Enterococcus faecalis [15]): > 250 µg/mL; MIC (Staphylococcus aureus [16]): > 250 µg/mL
O=C(NCCCCCI)n1oc(=O)c2ccccc21 |  |  |  |  |  |  |  |  |  |  | 3.7 µg/mL and 8.6 µg/mL | Zone of inhibition (Pseudomonas aeruginosa [7]): inactive
O=c1on(CO)c2ccccc12 |  |  |  |  |  |  |  |  |  |  |  | MIC (Escherichia coli [9]): 15.6 µg/mL (≈ 94.5 µM); MIC (Klebsiella pneumoniae [10]): 31.6 µg/mL (≈ 191 µM); MIC (Proteus mirabilis): 15.6 µg/mL (≈ 94.5 µM); MIC (Providencia stuartii): 31.2 µg/mL (≈ 189 µM); MIC (Proteus vulgaris [12]): 3.9 µg/mL (≈ 23.6 µM); MIC (Salmonella typhi): 7.8 µg/mL (≈ 47.2 µM); MIC [13]: 31.2 µg/mL (≈ 189 µM); MIC (Shigella flexneri): 15.6 µg/mL (≈ 94.5 µM); MIC (Serratia marcescens): 2 µg/mL (≈ 12.1 µM); MIC (Pseudomonas aeruginosa [17]): 7.8 µg/mL (≈ 47.2 µM); MIC (Staphylococcus aureus [16]): 62.5 µg/mL (≈ 378 µM); MIC (Enterococcus faecalis [18]): 250 µg/mL (≈ 1510 µM)
O=C(COc1ccccc1)OCn1oc(=O)c2ccccc21 | 20 | 18 | 22 | 19 | 24 | 21 | 31 | 19 | 20 | 15 |  | 
CC(=O)n1oc(=O)c2ccccc21 | 24 | 26 | 20 | 18 | 49 | 23 | 31 | 38 | 20 |  | 3.4 µg/mL and 8.7 µg/mL | Zone of inhibition [14]: 21 mm
CC(C)(C)C(=O)OCn1oc(=O)c2ccccc21 | 18 | 17 | 21 | 18 | 31 | 18 | 30 | 20 | 22 | 18 |  | 
CCCCCCCCCCCCCCCC(=O)OCn1oc(=O)c2ccccc21 |  |  |  |  |  |  |  |  |  |  |  | Zone of inhibition (Pseudomonas aeruginosa [7]): inactive
Cc1ccc(C(=O)OCn2oc(=O)c3ccccc32)cc1 | 20 | 18 | 21 |  | 24 | 22 | 20 | 22 | 17 |  |  | IC50 (L1210 [8]): 4.6 µg/mL (≈ 16.2 µM); ID90 (L1210 [11]): 17 µg/mL (≈ 60 µM)
CNC(=O)OCn1oc(=O)c2ccccc21 | 16 | 30 | 23 | 33 | 46 | 32 | 33 | 39 | 28 |  |  | MIC (Escherichia coli [9]): 31.2 µg/mL (≈ 140 µM); MIC (Klebsiella pneumoniae [10]): 62.5 µg/mL (≈ 281 µM); IC50 (L1210 [8]): 3.5 µg/mL (≈ 15.8 µM); ID90 (L1210 [11]): 8.6 µg/mL (≈ 38.7 µM); MIC (Proteus mirabilis): 31.2 µg/mL (≈ 140 µM); MIC (Providencia stuartii): 62.5 µg/mL (≈ 281 µM); MIC (Proteus vulgaris [12]): 15.6 µg/mL (≈ 70.2 µM); MIC (Salmonella typhi): 15.6 µg/mL (≈ 70.2 µM); MIC [13]: 31.2 µg/mL (≈ 140 µM); MIC (Shigella flexneri): 31.2 µg/mL (≈ 140 µM); MIC (Serratia marcescens): 3.9 µg/mL (≈ 17.6 µM); MIC (Pseudomonas aeruginosa [17]): 15.6 µg/mL (≈ 70.2 µM); MIC (Staphylococcus aureus [16]): 62.5 µg/mL (≈ 281 µM)
Oc1onc2ccccc12 | 22 | 25 | 26 | 27 | 41 | 30 | 35 | 30 | 26 | 15 | 3.1 µg/mL and 8 µg/mL | Zone of inhibition [14]: 16 mm
COCn1oc(=O)c2ccccc21 |  |  |  |  |  |  |  |  |  |  |  | Zone of inhibition (Pseudomonas aeruginosa [7]): inactive
CS(=O)(=O)n1oc(=O)c2ccccc21 |  |  |  |  |  |  |  | 31 |  |  | 3.7 µg/mL and 8.6 µg/mL | 
